Data from paper PMC6726563 (Structure (London, England : 1993), 2019).
pKd: −log10 of the molar value.

Experiments:
[1] = biological target: αVβ3** double mutant (β3-M180A and β3-R214G) transiently expressed on HEK293T cells (UniProt P06756); assay: flow cytometry on cells
[2] = tested on: Human αVβ3 ectodomain; assay: Crystal structure of knottin bound to αVβ3 ectodomain; conditions: Mn2+
How it was run: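 Human αVβ3 ectodomain was expressed in insect cells and crystallized at 4 °C by hanging-drop vapor diffusion. Test compound (5 mM) was soaked into the crystals in well solution with 1 mM Mn2+ for 2–3 weeks. Crystals were harvested in 12% PEG 3500, 100 mM sodium acetate pH 4.5, 800 mM NaCl, 2 mM Mn2+ and 5 mM test compound. They were cryoprotected stepwise to 24% glycerol and flash frozen. Phases came from molecular replacement.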

[3] = tested on: integrins αVβ3 and α5β1; assay: Integrin selectivity of knottins; assay type: binding
[4] = tested on: αVβ3; conditions: ref Kimura et al., 2009a; cited from earlier work
[5] = tested on: α5β1; conditions: ref Kimura et al., 2009a; cited from earlier work
[6] = tested on: patients with glioblastoma; conditions: ref Mason, 2015, cited from earlier work
[7] = tested on: αVβ3; conditions: ref Van Agthoven et al., 2014; Xiong et al., 2002; cited from earlier work
[8] = tested on: αVβ3; conditions: ref Reynolds et al., 2009; cited from earlier work
[9] = biological target: native integrin α5β1 on K562 cells (human (endogenous in K562)) (UniProt P08648); assay: flow cytometry on cells
[10] = biological target: native integrins expressed on U87MG (human (endogenous in U87MG)); assay: flow cytometry on cells
[11] = biological target: recombinant integrin αVβ3 stably expressed on K562 cells (UniProt P06756); assay: flow cytometry on cells

Sequence of UniProt P08648 (P08648 42-1049, chain 1 of 2): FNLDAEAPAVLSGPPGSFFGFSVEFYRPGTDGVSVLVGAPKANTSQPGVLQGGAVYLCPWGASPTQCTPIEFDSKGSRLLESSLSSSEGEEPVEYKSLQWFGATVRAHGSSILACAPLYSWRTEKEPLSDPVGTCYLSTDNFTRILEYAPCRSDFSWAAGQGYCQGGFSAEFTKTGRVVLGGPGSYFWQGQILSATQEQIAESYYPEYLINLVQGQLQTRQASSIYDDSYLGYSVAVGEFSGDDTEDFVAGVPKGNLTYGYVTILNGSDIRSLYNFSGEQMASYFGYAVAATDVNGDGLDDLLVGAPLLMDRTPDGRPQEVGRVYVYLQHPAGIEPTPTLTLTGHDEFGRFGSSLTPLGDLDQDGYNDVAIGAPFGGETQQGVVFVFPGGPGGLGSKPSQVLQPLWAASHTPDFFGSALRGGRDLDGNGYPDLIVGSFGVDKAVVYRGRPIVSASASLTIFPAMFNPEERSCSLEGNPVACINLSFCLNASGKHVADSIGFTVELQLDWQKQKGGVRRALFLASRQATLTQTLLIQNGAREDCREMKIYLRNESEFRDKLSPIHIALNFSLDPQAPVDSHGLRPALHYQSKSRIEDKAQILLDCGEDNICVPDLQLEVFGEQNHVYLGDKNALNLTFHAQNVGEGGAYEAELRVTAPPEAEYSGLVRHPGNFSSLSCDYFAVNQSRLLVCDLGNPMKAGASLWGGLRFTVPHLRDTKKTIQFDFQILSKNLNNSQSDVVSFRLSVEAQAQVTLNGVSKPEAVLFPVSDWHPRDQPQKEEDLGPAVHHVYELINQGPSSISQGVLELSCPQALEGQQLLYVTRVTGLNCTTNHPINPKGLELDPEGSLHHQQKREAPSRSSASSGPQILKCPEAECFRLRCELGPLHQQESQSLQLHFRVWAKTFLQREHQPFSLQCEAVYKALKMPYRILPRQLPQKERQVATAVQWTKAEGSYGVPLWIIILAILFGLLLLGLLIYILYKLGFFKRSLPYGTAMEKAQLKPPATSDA
Sequence of UniProt P08648 (P05556 21-798, chain 2 of 2, further chain): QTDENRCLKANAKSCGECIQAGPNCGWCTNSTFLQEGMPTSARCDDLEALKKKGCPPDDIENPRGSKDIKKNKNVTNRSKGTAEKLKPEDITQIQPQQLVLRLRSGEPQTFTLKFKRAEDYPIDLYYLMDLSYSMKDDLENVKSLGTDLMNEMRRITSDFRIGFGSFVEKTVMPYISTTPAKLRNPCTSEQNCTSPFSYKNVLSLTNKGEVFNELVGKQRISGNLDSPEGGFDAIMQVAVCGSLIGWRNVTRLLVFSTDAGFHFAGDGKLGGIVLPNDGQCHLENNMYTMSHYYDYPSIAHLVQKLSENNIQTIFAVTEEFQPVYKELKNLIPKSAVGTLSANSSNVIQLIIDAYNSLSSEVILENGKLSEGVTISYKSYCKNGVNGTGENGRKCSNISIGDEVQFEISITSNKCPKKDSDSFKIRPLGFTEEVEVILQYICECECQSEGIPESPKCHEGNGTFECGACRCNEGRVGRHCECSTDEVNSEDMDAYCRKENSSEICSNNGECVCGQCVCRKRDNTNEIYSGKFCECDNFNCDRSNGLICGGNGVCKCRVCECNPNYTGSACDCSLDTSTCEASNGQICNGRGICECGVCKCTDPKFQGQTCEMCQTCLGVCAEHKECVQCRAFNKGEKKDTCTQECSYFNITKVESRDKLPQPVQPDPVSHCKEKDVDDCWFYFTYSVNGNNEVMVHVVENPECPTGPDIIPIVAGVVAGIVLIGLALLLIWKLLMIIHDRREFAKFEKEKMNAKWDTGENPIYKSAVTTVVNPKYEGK

Substance: Alexa-647-labeled knottin 2.5D (designed binder)
- percent of binding to wt-αVβ3 [1]: 28%

Substance: QG^5RGDWA^10P (disulfide) [2.5D]
- agonist character inferred from βA domain conformational change [2]: partial agonists
- integrin selectivity (in words) [3]: αVβ3-specific
- affinity to αVβ3 (in words) [4]: nanomolar affinity

Substance: RP^5RGDNP^10P (disulfide) [2.5F]
- agonist character inferred from βA domain conformational change [2]: partial agonists
- integrin selectivity (in words) [3]: binds both αVβ3 and α5β1
- affinity to αVβ3 (in words) [4]: nanomolar affinity
- affinity to α5β1 (in words) [5]: nanomolar affinity

Substance: cilengitide: partial agonist targeting αVβ3
- pharmacokinetics (in words) ([6]; likely related to failure in glioblastoma): unfavorable pharmacokinetics
- survival of patients (in words) ([6]; primary targeting of αVβ3): failed to prolong survival of patients with glioblastoma
- agonist/antagonist character at αVβ3 [7]: partial agonist
- agonist-like behavior (in words) [8]: agonist-like behavior

Substance: 2.5F-Fc fusion protein
- pKd [9]: 8.04
- pKd [10]: 8.23
- pKd [11]: 8.16

Substance: 2.5D-Fc fusion protein
- pKd [10]: 8.77
- pKd [11]: 8.85

Substance: Alexa-647-labeled knottin 2.5F (designed binder)
- percent of binding to wt-αVβ3 [1]: 85%
